Laboratory results reported in ChEMBL document CHEMBL2203171, “The use of small molecule probes to study spatially separated stimulus-induced signaling pathways” (Bioorg Med Chem Lett, 2012).
Calls of active or inactive are those of the source. No cut-off for these calls is given here.

Experiments:
Format in all cases: cell-based
[1] = target: T1, Toll-like receptor 9 (Mus musculus) (UniProt Q9EQU3); assay: Inhibition of MyD88 recruitment to TLR9 in C57BL/6 mouse BMDM cells assessed as inhibition of CpG-induced p38 MAPK activity up to 90 mins
T1 sequence (whole entry): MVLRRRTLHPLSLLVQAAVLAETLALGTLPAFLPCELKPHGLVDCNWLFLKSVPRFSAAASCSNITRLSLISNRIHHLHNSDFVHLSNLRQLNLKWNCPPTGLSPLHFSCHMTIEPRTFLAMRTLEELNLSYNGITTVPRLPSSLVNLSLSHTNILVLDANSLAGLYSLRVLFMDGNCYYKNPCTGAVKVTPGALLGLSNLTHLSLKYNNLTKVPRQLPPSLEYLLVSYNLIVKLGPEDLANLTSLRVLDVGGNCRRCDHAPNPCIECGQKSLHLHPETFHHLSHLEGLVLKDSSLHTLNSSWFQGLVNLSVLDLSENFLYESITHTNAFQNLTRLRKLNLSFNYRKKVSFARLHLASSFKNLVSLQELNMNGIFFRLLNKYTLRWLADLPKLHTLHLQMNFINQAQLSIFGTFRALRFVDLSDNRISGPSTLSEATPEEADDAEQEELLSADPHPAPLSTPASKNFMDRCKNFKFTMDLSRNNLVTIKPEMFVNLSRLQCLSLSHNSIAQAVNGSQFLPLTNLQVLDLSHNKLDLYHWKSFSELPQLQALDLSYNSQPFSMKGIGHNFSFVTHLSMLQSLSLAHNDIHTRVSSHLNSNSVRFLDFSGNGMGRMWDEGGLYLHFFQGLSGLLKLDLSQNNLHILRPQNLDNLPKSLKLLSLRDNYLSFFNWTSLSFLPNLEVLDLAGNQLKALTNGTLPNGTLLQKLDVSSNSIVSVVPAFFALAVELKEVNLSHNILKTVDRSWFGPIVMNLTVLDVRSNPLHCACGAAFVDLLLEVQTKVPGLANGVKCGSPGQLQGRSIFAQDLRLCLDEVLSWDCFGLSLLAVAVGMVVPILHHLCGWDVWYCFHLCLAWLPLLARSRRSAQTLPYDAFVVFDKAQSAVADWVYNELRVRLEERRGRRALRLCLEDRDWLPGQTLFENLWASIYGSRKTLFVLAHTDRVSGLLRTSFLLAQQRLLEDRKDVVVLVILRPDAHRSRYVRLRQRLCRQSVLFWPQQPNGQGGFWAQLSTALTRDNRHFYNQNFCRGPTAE
How it was run: (§1)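 Bone marrow macrophages from C57BL/6 mice, grown in 70% growth medium (DMEM, 10% FBS) plus 30% L929-conditioned medium and given fresh medium 12-14 h before stimulation. Stimuli: IL-1 40 ng/ml, HKSA ~10^8 cfu/ml, pI:pC 50 μg/ml or CpG 10 μg/ml, ± compound at 10 μM (final) added from a 200x DMSO stock. IκBα and p38 profiled by immunoblot. Three independent experiments, quantitated and normalized.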

[2] = target: Toll-like receptor 4 (Homo sapiens) (UniProt O00206); assay: Inhibition of MyD88 recruitment to TLR4 cytoplasmic domain expressed in CHO cells at 25 to 50 uM incubated for 30 mins prior to CCf2/AM loading measured after 1 hr by beta-lactamase complementation assay
Chain of Toll-like receptor 4 (Homo sapiens) (O00206 whole entry, the tested form may be a part): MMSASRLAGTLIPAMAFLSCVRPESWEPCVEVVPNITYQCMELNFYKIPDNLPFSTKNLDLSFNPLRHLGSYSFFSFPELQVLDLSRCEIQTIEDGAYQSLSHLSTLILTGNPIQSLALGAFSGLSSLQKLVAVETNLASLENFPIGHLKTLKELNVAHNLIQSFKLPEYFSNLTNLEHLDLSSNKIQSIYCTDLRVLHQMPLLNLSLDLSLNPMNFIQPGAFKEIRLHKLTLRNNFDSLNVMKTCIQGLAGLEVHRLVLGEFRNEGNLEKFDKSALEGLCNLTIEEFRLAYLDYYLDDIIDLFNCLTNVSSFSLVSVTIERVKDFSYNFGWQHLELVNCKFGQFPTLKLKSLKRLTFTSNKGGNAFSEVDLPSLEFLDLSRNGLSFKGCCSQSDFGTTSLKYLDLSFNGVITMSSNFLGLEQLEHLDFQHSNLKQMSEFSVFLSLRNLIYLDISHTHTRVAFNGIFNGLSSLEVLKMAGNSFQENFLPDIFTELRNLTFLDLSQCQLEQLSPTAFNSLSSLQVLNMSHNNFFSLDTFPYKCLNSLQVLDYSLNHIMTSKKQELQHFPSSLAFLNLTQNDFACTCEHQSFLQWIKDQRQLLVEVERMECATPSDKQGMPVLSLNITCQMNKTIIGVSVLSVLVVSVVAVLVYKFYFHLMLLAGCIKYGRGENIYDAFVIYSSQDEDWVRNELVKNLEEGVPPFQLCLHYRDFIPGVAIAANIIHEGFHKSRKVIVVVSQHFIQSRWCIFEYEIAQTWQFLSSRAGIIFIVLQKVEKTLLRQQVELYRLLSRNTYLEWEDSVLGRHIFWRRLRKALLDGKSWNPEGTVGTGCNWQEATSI
How it was run: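 CHO cells co-expressing TLR4- and MyD88-β-lactamase fragment fusions, or empty-vector controls, were plated for 24 h and then treated 30 min with compound at 25 or 50 μM. Cells were loaded with 1 μM CCF2/AM for 1 h at room temperature and imaged by fluorescence microscopy (405 nm excitation, 435 nm long-pass emission). Read-out: percent of blue (β-lactamase-positive) cells.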

[3] = target: T2, Interleukin-1 receptor type 1 (Mus musculus) (UniProt P13504); assay: Inhibition of MyD88 recruitment to IL-1R in C57BL/6 mouse BMDM cells assessed as inhibition of IL-1-induced IkappaBalpha phosphorylation up to 90 mins by Western blot analysis; how it was run: as §1
T2 sequence (whole entry): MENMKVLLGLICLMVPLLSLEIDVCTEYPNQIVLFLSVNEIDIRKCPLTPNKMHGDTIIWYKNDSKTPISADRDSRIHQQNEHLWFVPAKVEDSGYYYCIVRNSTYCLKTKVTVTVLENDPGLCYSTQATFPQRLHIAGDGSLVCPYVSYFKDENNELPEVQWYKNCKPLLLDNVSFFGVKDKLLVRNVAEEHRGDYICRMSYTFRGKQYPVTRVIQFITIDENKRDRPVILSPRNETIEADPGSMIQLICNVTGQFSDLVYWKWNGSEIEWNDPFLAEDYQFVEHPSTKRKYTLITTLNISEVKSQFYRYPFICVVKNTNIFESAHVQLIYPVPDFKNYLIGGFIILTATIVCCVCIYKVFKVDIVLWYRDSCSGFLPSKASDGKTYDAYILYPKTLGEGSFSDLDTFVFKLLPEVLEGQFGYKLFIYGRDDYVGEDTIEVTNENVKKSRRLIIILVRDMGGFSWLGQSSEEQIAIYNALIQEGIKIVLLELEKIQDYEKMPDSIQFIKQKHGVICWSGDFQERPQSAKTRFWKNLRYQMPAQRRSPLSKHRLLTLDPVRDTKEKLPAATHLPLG

[4] = target: T3, Inhibitor of nuclear factor kappa-B kinase subunit beta (Mus musculus) (UniProt O88351); assay: Inhibition of IKKbeta in C57BL/6 mouse BMDM cells assessed as inhibition of TNFalpha-induced MCP1 […] at 25 uM by Northern blot analysis
T3 sequence (whole entry): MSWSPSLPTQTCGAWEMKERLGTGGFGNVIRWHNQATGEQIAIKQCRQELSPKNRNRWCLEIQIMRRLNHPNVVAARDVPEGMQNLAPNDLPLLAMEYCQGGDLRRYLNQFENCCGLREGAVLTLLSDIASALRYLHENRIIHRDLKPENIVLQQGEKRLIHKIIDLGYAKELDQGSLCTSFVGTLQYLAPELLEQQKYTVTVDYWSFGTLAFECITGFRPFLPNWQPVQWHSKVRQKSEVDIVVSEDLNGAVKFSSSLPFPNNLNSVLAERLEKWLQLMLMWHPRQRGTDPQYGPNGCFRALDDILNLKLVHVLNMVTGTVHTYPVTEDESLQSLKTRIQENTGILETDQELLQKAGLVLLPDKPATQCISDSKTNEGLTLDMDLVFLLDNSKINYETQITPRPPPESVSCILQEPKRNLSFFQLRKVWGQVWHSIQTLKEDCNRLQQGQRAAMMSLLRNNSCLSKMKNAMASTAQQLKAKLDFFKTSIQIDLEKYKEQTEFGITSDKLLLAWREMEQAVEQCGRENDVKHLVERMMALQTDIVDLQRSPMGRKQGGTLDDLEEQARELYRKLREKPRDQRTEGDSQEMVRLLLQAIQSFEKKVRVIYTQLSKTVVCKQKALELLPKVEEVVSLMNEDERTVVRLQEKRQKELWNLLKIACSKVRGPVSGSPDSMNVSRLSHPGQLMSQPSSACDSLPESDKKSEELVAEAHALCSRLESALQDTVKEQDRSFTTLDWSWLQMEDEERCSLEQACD

inhibition [1]: inactive
inhibition [2]: inactive
inhibition [3]: Active
inhibition [4]: inactive
SMILES: O=C(CCCCCN1C(=O)C=CC1=O)Oc1ccc2cc(C(C(=O)NCc3ccccc3)N(C(=O)Cc3ccc4c(c3)OCO4)C3CC3)ccc2c1 (centres undefined)
